Data: ChEMBL document CHEMBL4665889, “Design, Synthesis, and Pharmacological Characterization of a Neutral, Non-Prodrug Thrombin Inhibitor with Good Oral Pharmacokinetics” (J Med Chem, 2020)

How the values were obtained:
[1] = Clearance in Wistar rat hepatocytes at 1 uM incubated up to 90 mins by LC-MS/MS analysis; format: ADME, cell-based, Hepatocyte; settings: for CLhep predicted at 1 µM: Wistar
Summary of the method: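 Fresh male Wistar rat hepatocytes, 1 × 10⁶ viable cells/mL, in Williams' medium E at 37 °C, pH 7.4, with 1 μM substrate and <1% acetonitrile. Samples at 2–90 min quenched in acetonitrile and analysed by LC-MS/MS.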

[2] = Permeability from apical to basolateral side in human Caco2 cells incubated for 2 hrs by LC-MS/MS analysis; format: ADME, cell-based; settings: Caco-2
Summary of the method: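 Caco-2 cells grown 15 d on 0.4 μm inserts, TEER ≥600 Ω. Compound (DMSO stock diluted 100-fold) in HBSS pH 7.4 with 10 mM HEPES and 20 mM glucose, added apically or basolaterally. Incubated 2 h at 37 °C and analysed by LC-MS/MS. Papp = (Vr/P0)·(1/S)·(P2/t); mean and SD.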

[3] = target: T1, Nuclear receptor subfamily 1 group I member 2 (Homo sapiens, UniProt O75469); experiment: Activation of human PXR expressed in human HepG2 cells; format: ADME, cell-based
T1 sequence (O75469 whole entry): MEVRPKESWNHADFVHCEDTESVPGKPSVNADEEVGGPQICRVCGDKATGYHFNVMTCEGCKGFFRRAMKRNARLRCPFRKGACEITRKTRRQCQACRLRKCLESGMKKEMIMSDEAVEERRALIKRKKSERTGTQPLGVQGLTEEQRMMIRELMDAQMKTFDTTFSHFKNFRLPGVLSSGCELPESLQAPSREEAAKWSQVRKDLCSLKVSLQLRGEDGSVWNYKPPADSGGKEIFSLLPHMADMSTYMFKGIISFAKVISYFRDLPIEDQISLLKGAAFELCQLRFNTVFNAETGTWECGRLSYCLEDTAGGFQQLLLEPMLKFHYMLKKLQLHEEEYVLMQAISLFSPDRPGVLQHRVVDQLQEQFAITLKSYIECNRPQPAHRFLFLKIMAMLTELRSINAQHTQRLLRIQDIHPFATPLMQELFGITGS
Summary of the method: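 HepG2 cells transiently co-transfected with human PXR and a luciferase reporter under the human CYP3A4 promoter, 48 h before readout. 24 h after seeding, 1:3 serial dilutions (2 nM to 50 μM, 0.5% DMSO) added. Luminescence normalized to rifampicin (100%) and DMSO (0%). MEC is the lowest concentration raising signal above 4-fold SD of DMSO background.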

[4] = Blood clearance in Wistar Hannover rat at 0.3 to 0.5 mg/kg, iv by LC-MS/MS analysis; format: ADME, organism-based; settings: whole blood, dose 0.3-0.5 mg/kg, time <=24 hrs
Summary of the method: (§1)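 Male Wistar Hannover rats, catheterized under isoflurane; one day later iv injection into lateral tail vein at 0.3 to 0.5 mg/kg in plasma containing 2% DMSO. Blood sampled via catheter from 0.033 to 24 h. Plasma precipitated with acetonitrile, analysed by LC-MS/MS (10 mM ammonium acetate pH 3.0/acetonitrile gradient). PK parameters calculated from plasma concentrations.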

[5] = Half life in Wistar Hannover rat at 0.3 to 0.5 mg/kg, iv by LC-MS/MS analysis; format: ADME, organism-based; settings: in vivo, dose 0.3-0.5 mg/kg, time <=24 hrs; summary of the method: as §1
[6] = target: T1, Nuclear receptor subfamily 1 group I member 2; experiment: Activation of human PXR human hepatocytes assessed as induction of CYP3A4 mRNA expression incubated for 48 hrs by qPCR analysis; format: ADME, tissue-based, Hepatocyte
Summary of the method: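 Human hepatocytes in collagen sandwich, cultured 1 d, then treated with eight 1:3 serial concentrations for 2 consecutive days with daily media change. mRNA isolated on magnetic beads, reverse transcribed, and quantified by TaqMan qRT-PCR against actin/tubulin. Fold induction over vehicle by ΔΔCt; NOEL reported.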

[7] = Volume of distribution at steady state in Wistar Hannover rat at 0.3 to 0.5 mg/kg, iv by LC-MS/MS analysis; format: ADME, organism-based; settings: in vivo, dose 0.3-0.5 mg/kg, time <=24 hrs, read-out: Vdss; summary of the method: as §1
[8] = AUC/dose in Wistar Hannover rat at 0.3 to 0.5 mg/kg, iv by LC-MS/MS analysis; format: ADME, organism-based; settings: in vivo, dose 0.3-0.5 mg/kg, time <=24 hrs; summary of the method: as §1
[9] = MRT in Wistar Hannover rat at 0.3 to 0.5 mg/kg, iv by LC-MS/MS analysis; format: ADME, organism-based; settings: in vivo, dose 0.3-0.5 mg/kg, time <=24 hrs; summary of the method: as §1
[10] = Ratio of drug level in blood to plasma in Wistar Hannover rat at 0.3 to 0.5 mg/kg, iv by LC-MS/MS analysis; format: ADME, organism-based; settings: blood and plasma, dose 0.3-0.5 mg/kg, time <=24 hrs

| SMILES | CLhep predicted at 1 µM [1] | Papp A→B at 2 h [2] | MEC [3] | also measured |
| --- | --- | --- | --- | --- |
| CCC1CC(O)C(C)CN1C(=O)c1cc(OC)c2oc(NCc3cccc(Cl)c3)nc2c1 (racemic) | 61.7 mL/min/kg |  |  |  |
| COc1cc(C(=O)N2CC(C)C(O)CC2C)cc2nc(NCc3cccc(Cl)c3)oc12 (stereo not drawn) | 56.7 mL/min/kg | 12.7 ×10⁻⁶ cm/s | 2.6 µM |  |
| O=C(NCc1cccc(Cl)c1)c1ccc2cn(CCN3CCOC3=O)nc2c1 |  | 6.2 ×10⁻⁶ cm/s |  | clearance [4]: 23.3 mL/min/kg |
| COc1cc(C(=O)N2CC(C)(CCO)OC[C@H]2C)cc2nc(NCc3cc(Cl)ccn3)oc12 (stereo partly drawn) | 41.7 mL/min/kg |  | 8 µM | half-life [5]: 0.44 h; NOAEL [6]: > 10000 ng/mL; Vd [7]: 2 L/kg; AUC/dose [8]: 0.23 kg·h/L; MRT [9]: 0.46 h; blood plasma ratio [10]: 1.08; clearance [4]: 66.7 mL/min/kg |
| COc1cc(C(=O)N2CC(C)CCC2CCO)cc2nc(NCc3cccc(Cl)c3)oc12 (stereo in doubt; 37b) |  |  | 0.03 µM | CLH ([1]; 1.5 h, 1 µM): 56.7 mL/min/kg |
| COc1cc(C(=O)N2CC(C)OCC2C2CC(O)C2)cc2nc(NCc3cc(Cl)ccn3)oc12 (stereo not drawn) | 45 mL/min/kg |  | 8.2 µM |  |
| COc1cc(C(=O)N2CC[C@H](O)[C@@H](C)C2)cc2nc(NCc3cccc(Cl)c3)oc12 | 36.7 mL/min/kg |  |  |  |
| COc1cc(C(=O)N2CC(C)OCC2C2CC(O)C2)cc2nc(N[C@H](CF)c3cccc(Cl)c3)oc12 (stereo partly drawn) | 56.7 mL/min/kg |  | 3 µM |  |
| COc1cc(C(=O)N2C[C@@H](C)OC[C@H]2CCO)cc2nc(N[C@H](C)c3cccc(Cl)c3)oc12 | 38.3 mL/min/kg |  | 1.4 µM |  |
| COc1cc(C(=O)N2CC[C@@H](O)C(C)(C)C2)cc2nc(NCc3cccc(Cl)c3)oc12 (racemic) | 51.7 mL/min/kg |  | 6.3 µM |  |
| COc1cc(C(=O)N2CCC(O)C(C)C2)cc2nc(NCc3cccc(Cl)c3)oc12 (racemic) | 45 mL/min/kg | 8.4 ×10⁻⁶ cm/s | 1.4 µM |  |
| COc1cc(C(=O)N2CCCC2(C)C)cc2nc(NCc3cccc(Cl)c3)oc12 | 58.3 mL/min/kg |  |  |  |
| COc1cc(C(=O)N2CCC(O)C(C)C2)cc2nc(NCc3cc(Cl)ccc3O)oc12 (racemic) |  |  | 8.3 µM |  |
| CCCN(CC1CCOC1)C(=O)c1cc(OC)c2oc(NCc3cccc(Cl)c3)nc2c1 (racemic) | 65 mL/min/kg | 24.6 ×10⁻⁶ cm/s |  |  |
| COc1cc(C(=O)N2CCOCC2(C)C)cc2nc(NCc3cccc(Cl)c3)oc12 |  |  | 1.3 µM |  |
| COc1cc(C(=O)N2CC(C)OCC2C2CC(O)C2)cn2nc(NCc3cccc(Cl)c3)nc12 (stereo not drawn) | 50 mL/min/kg | 7.2 ×10⁻⁶ cm/s | 13 µM |  |

| SMILES | CLhep predicted at 1 µM [1] | Papp A→B at 2 h [2] | MEC [3] | also measured |
| --- | --- | --- | --- | --- |
| COc1cc(C(=O)N2CCC(O)C(C)C2)cc2nc(NC3(c4cccc(Cl)c4)CC3)oc12 (racemic) | 46.7 mL/min/kg |  |  |  |
| COc1cc(C(=O)N2CC(C)OCC2CCO)cn2nc(NCc3cccc(Cl)c3)nc12 (stereo not drawn) | 31.7 mL/min/kg |  | 11 µM |  |
| COc1cc(C(=O)N2CC(C)OCC2CO)cc2nc(N[C@H](C)c3cccc(Cl)c3)oc12 (stereo partly drawn) | 15.5 mL/min/kg |  | 0.29 µM | half-life [5]: 1.1 h; Vd [7]: 2.7 L/kg; AUC/dose [8]: 0.47 kg·h/L; MRT [9]: 1.3 h; blood plasma ratio [10]: 0.88; clearance [4]: 40 mL/min/kg |
| COc1cc(C(=O)N2CC(C)C(O)CC2C2CC2)cc2nc(NCc3cccc(Cl)c3)oc12 (racemic) | 63.3 mL/min/kg | 13.8 ×10⁻⁶ cm/s | 0.26 µM |  |
| COc1cc(C(=O)N2CCC(O)C(C)C2)cn2nc(NCc3cccc(Cl)c3)nc12 (racemic) | 35 mL/min/kg | 7.1 ×10⁻⁶ cm/s | 20 µM |  |
| COc1cc(C(=O)N2CC(C)(CCO)OC[C@H]2C)cc2nc(N[C@H](C)c3cccc(Cl)c3)oc12 (stereo partly drawn) | 58.3 mL/min/kg |  | 0.29 µM |  |
| COc1cc(C(=O)N2CCC(O)CC2)cc2nc(NCc3cccc(Cl)c3)oc12 | 21.7 mL/min/kg | 7.1 ×10⁻⁶ cm/s | 3.1 µM |  |
| COc1cc(C(=O)N2CC(C)C(O)CC2CCO)cc2nc(NCc3cccc(Cl)c3)oc12 (racemic) | 4.5 mL/min/kg | 0.94 ×10⁻⁶ cm/s | 0.81 µM |  |
| COc1cc(C(=O)N2CC(C)OCC2CCO)cc2nc(NCc3cc(Cl)ccn3)oc12 (stereo not drawn) | 20 mL/min/kg | 11.1 ×10⁻⁶ cm/s | 17 µM | half-life [5]: 0.5 h; NOAEL [6]: > 10000 ng/mL; Vd [7]: 1.3 L/kg; AUC/dose [8]: 0.39 kg·h/L; MRT [9]: 0.51 h; blood plasma ratio [10]: 1.08; clearance [4]: 40 mL/min/kg |
| CC[C@@H]1CO[C@@](C)(CCO)CN1C(=O)c1cc(OC)c2oc(N[C@H](C)c3cccc(Cl)c3)nc2c1 | 65 mL/min/kg | 6.8 ×10⁻⁶ cm/s | 0.26 µM | half-life [5]: 1 h; NOAEL [6]: 1111 ng/mL; Vd [7]: 3.7 L/kg; AUC/dose [8]: 0.32 kg·h/L; MRT [9]: 1.2 h; blood plasma ratio [10]: 1.07; clearance [4]: 65 mL/min/kg |
| COc1cc(C(=O)N2CC(C)CCC2CCO)cc2nc(NCc3cccc(Cl)c3)oc12 (racemic) | 63.3 mL/min/kg | 19.1 ×10⁻⁶ cm/s | 0.32 µM |  |
| COc1cc(C(=O)N2C[C@H](C)OC[C@@H]2CCO)cc2nc(N[C@H](C)c3cccc(Cl)c3)oc12 | 45 mL/min/kg | 10.1 ×10⁻⁶ cm/s | 2.8 µM |  |
| COc1cc(C(=O)N2CC(C)(CCO)OC[C@H]2C)cc2nc(N[C@H](CF)c3cccc(Cl)c3)oc12 (stereo partly drawn) | 56.7 mL/min/kg |  | 0.39 µM | half-life [5]: 1.1 h; Vd [7]: 3.3 L/kg; AUC/dose [8]: 0.33 kg·h/L; MRT [9]: 1.1 h; blood plasma ratio [10]: 0.94; clearance [4]: 53.3 mL/min/kg |
| COc1cc(C(=O)N2CC(C)OCC2C2CC(O)C2)cc2nc(N[C@H](C)c3cccc(Cl)c3)oc12 (stereo partly drawn) | 56.7 mL/min/kg |  | 3.4 µM |  |
| COc1cc(C(=O)N2CCC(O)C(C)C2)cc2nc(NCc3cc(Cl)ccn3)oc12 (racemic) | 14.3 mL/min/kg | 4.1 ×10⁻⁶ cm/s | 3.6 µM |  |
| COc1cc(C(=O)N2CCC(O)C(C)C2)cc2nc(NCc3cncc(Cl)c3)oc12 (racemic) | 40 mL/min/kg | 0.93 ×10⁻⁶ cm/s |  |  |
